Data taken from ChEMBL document CHEMBL2176946, “An anthraquinone scaffold for putative, two-face Bim BH3 α-helix mimic” (J Med Chem, 2012).
Activity calls are given as the source filed them. The calls are words filed in the database; no cut-off is given here.

Assays:
[1] = molecular target: Apoptosis regulator Bcl-2 (Homo sapiens, UniProt P10415); assay: Binding affinity to Bcl-2 after 30 mins by florescence polarization assay
In short: (§1)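 Fluorescence polarization binding assay against Mcl-1 and Bcl-2 proteins.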

[2] = molecular target: T1, Induced myeloid leukemia cell differentiation protein Mcl-1 (Homo sapiens, UniProt Q07820); assay: Binding affinity to Mcl-1 after 30 mins by florescence polarization assay; in short: as §1
T1 sequence (Q07820 whole entry): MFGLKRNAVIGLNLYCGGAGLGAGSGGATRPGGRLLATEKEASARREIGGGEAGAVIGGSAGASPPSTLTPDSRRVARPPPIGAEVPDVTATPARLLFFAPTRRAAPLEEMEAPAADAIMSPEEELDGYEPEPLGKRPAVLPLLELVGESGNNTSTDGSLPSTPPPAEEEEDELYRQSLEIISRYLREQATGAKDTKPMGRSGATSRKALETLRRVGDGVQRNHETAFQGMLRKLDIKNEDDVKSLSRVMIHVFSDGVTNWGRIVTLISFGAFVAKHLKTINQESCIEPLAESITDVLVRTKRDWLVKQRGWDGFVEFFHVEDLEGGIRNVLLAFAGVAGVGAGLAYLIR

MCF7 [3] = assay: Induction of necrosis in human MCF7 cells at 10 uM after 12 to 24 hrs by Annexin V-FITC/PI staining based flow cytometry; format: functional, cell-based
MCF7 [4] = assay: Cytotoxicity against human MCF7 cells transfected with Bax/Bak shRNA assessed as cell viability after 48 hrs by MTT assay; format: functional, cell-based
In short: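 MCF-7 cells transfected with nonspecific shRNA or Bax/Bak shRNA, treated 48 h with graded doses of compound. Viability read by MTT assay.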

[5] = Cytotoxicity against human NCI-H1688 cells by MTT assay; format: functional, cell-based
SMMC-7721 = assay: Cytotoxicity against human SMMC7721 cells by MTT assay; format: functional, cell-based
MCF7 [6] = assay: Induction of apoptosis in human MCF7 cells at 10 uM after 12 to 24 hrs by Annexin V-FITC/PI staining based flow cytometry; format: functional, cell-based
[7] = molecular target: T1, Induced myeloid leukemia cell differentiation protein Mcl-1; assay: Binding affinity to Mcl-1 in ABT737-resistant human Nalm-6 cells assessed as disruption of Mcl-1/Bak at 5 uM after 12 to 24 hrs by coimmunoprecipitation assay; format: cell-based
In short: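 Nalm-6 cells (ABT737-resistant) incubated with 5 μM compound for 12 or 24 h. Total cell lysates immunoprecipitated with anti-Bcl-2 or anti-Mcl-1 antibody. Precipitates and lysates resolved by SDS-PAGE and Western blotted with anti-Bcl-2, anti-Bax, anti-Mcl-1 and anti-Bak antibodies.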

Nucleic Acid = assay: Induction of DNA damage in Escherichia coli pBR322 at 100 uM after 2 hrs by agarose gel electrophoresis; format: functional
MCF7 [8] = assay: Cytotoxicity against human MCF7 cells by MTT assay; format: functional, cell-based
HEK293 = assay: Cytotoxicity against human HEK293 cells by MTT assay; format: cell-based
HeLa = assay: Cytotoxicity against human HeLa cells by MTT assay; format: functional, cell-based
U-937 = assay: Cytotoxicity against human U937 cells by MTT assay; format: functional, cell-based
K562 = assay: Cytotoxicity against human K562 cells by MTT assay; format: functional, cell-based

Chain of Apoptosis regulator Bcl-2 (P10415 whole entry): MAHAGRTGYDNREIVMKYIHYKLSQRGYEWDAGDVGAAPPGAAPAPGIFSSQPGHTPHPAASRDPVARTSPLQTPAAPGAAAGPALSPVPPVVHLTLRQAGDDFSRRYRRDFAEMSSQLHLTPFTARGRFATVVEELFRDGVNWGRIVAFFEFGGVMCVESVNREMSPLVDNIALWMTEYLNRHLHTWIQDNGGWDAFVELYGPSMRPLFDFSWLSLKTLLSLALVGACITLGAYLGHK

`O=C1c2ccccc2C(=O)c2cc(O)c(O)cc21` gave a Ki [1] of 0.42 µM and a Ki [2] of 0.312 µM.
In the case of `Cc1ccc(Sc2ccc3c(c2)C(=O)c2cc(O)c(O)cc2C3=O)cc1`, the Ki [1] is reported as 0.044 µM and the Ki [2] is reported as 0.038 µM.
For `O=C1c2ccccc2C(=O)c2c1ccc(O)c2O` [ATHRAQUINONES A], the Ki [1] was 1.15 µM and the Ki [2] was 1.62 µM.
For `O=C1c2ccccc2C(=O)c2c(O)cc(O)cc21` [XANTHOPURPURIN], the Ki [1] was 1.7 µM and the Ki [2] was 2.27 µM.
`O=C1c2ccc(Sc3ccc(Br)cc3)cc2C(=O)c2cc(O)c(O)cc21` gave a Ki [1] of 0.087 µM and a Ki [2] of 0.056 µM.
With `O=C1c2ccccc2C(=O)c2c1cc(O)c(O)c2O` the Ki [1] was 0.583 µM and the Ki [2] was 0.27 µM.
For `CC(C)c1ccc(Sc2ccc3c(c2)C(=O)c2cc(O)c(O)cc2C3=O)cc1`, the Activity (MCF7 [3]) was “inactive”, the Activity (MCF7 [4]) was “inactive” and the IC50 [5] was 4.37 µM. For the same compound, the IC50 (SMMC-7721) was 6.85 µM, the Ki [1] was 0.024 µM and the Activity (MCF7 [6]) was “Active”. The Activity [7] was “Active”, the Activity (Nucleic Acid) was “inactive” and the IC50 (MCF7 [8]) was 6.12 µM. For the same compound, the Ki [2] was 0.013 µM, the IC50 (HEK293) was 50.3 µM and the IC50 (HeLa) was 5.24 µM. The IC50 (U-937) was 4.06 µM and the IC50 (K562) was 3.25 µM.
`O=C1c2ccc(Br)cc2C(=O)c2cc(O)c(O)cc21` showed a Ki [1] of 0.132 µM and a Ki [2] of 0.107 µM.
In the case of `O=C1c2ccc(Sc3ccccc3)cc2C(=O)c2cc(O)c(O)cc21`, the Ki [1] is reported as 0.071 µM and the Ki [2] is reported as 0.053 µM.
